Activity calls are given as the source filed them. The rule behind the calls is not given here.
Legend:
[1] = Metabolic stability in human liver microsomes after 1 hr by LC/MS/MS analysis in presence of NADPH; assay type: ADME, Microsome; conditions: read-out: Stability
In short: (§1)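 Compound incubated at 37 °C for 60 min with 1 mg/mL human or mouse liver microsomes in 100 mM KH2PO4, 3 mM MgCl2, pH 7.4, with 2 mM NADPH or without it. Stopped with ice-cold methanol, then precipitate removed. Analyzed by LC/MS/MS as % remaining versus time zero. Duplicates.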

LNCaP [2] = test: Cytotoxicity against human LNCAP cells after 72 hrs by WST-1 assay; assay type: functional, cell-based
In short: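 LNCaP cells seeded at 5000–7500 per well and left to adhere 36–48 h. Compound added in fresh medium for 72 h. Metabolic activity read by WST-1 and IC50 derived from the dose–response. Biological triplicates.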

Mus musculus [3] = test: Acute toxicity in C57BL/6J mouse assessed as ALT level at 3 mg/kg, sc after 9 days; assay type: organism-based; design: dose 3 mg/kg, route subcutaneous; conditions: in vivo, 216 h
In short: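 Male C57BL/6J mice, 8 weeks old, acclimated 3 days, then given a single sc injection of 1, 3 or 10 mg/kg in 25% DMSO/saline (4 per group). Weighed daily for 9 days, then sacrificed. Serum taken by retroorbital bleed and spun at 6000 rpm for 5 min. ALT, AST, total bilirubin, BUN and creatinine measured by an outside lab, blinded.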

LNCaP [4] = test: Induction in GADD45A level in human LNCAP cells after 72 hrs by RT-PCR analysis; assay type: functional, cell-based
In short: (§2)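 LNCaP cells, 50 000 per well, adhered 36–48 h, then treated with 1, 3 or 10 μM for 72 h. Total RNA extracted on columns and transcripts quantified by RT-qPCR.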

Mus musculus [5] = test: Acute toxicity in C57BL/6J mouse assessed as lesions in pancreas at 1 to 10 mg/kg, sc after 9 days; assay type: organism-based; design: dose 1-10 mg/kg, route subcutaneous; conditions: in vivo, 216 h
In short: (§3)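 Male C57BL/6J mice, 8 weeks old, received a single sc dose (1, 3 or 10 mg/kg in 25% DMSO/saline, n = 4 per group) and were sacrificed after 9 days. Two representative animals per group were fixed in 10% formalin. Cecum, duodenum, heart, ileum, kidney, liver, lung, pancreas, spleen and stomach were examined blind by a veterinary pathologist and lesions graded mild, moderate or severe.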

Mus musculus [6] = test: Acute toxicity in C57BL/6J mouse assessed as lesions in lungs at 1 to 10 mg/kg, sc after 9 days; assay type: organism-based; design: dose 1-10 mg/kg, route subcutaneous; conditions: in vivo, 216 h; in short: as §3
Mus musculus [7] = test: Toxicity in NSG immunocompromised mouse model xenografted with human LNCAP cells assessed as weight loss at 1 mg/kg, sc administered once every 3 days for a cycle of six injections; assay type: organism-based; design: dose 1 mg/kg, route subcutaneous; conditions: in vivo, 72 h
In short: (§4)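 Male NSG mice engrafted in the left flank with 2.5 million LNCaP cells in 1:1 media/matrigel; dosing began at ~200 mm3 tumours (0.5 × L × W2). Compound or vehicle given sc in 20% DMSO/normal saline once every 3 d for six injections, n = 14 per group; weight and general health checked daily, sacrifice 2 days after final injection.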

Mus musculus [8] = test: Acute toxicity in C57BL/6J mouse assessed as lesions in heart at 1 to 10 mg/kg, sc after 9 days; assay type: organism-based; design: dose 1-10 mg/kg, route subcutaneous; conditions: in vivo, 216 h; in short: as §3
Mus musculus [9] = test: Acute toxicity in C57BL/6J mouse assessed as lesions in stomach at 1 to 10 mg/kg, sc after 9 days; assay type: organism-based; design: dose 1-10 mg/kg, route subcutaneous; conditions: in vivo, 216 h; in short: as §3
[10] = Metabolic stability in mouse liver microsomes after 1 hr by LC/MS/MS analysis; assay type: ADME, Microsome; conditions: read-out: Stability; in short: as §1
[11] = Metabolic stability in human liver microsomes after 1 hr by LC/MS/MS analysis; assay type: ADME, Microsome; conditions: read-out: Stability; in short: as §1
LNCaP [12] = test: Reduction in cellular RPB1 level in human LNCAP cells at 10 uM after 72 hrs by ELISA; assay type: functional, cell-based
In short: (§5)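 LNCaP cells treated 72 h at 10 μM. DMSO vehicle and 1 μM doxorubicin for 24 h served as controls. RPB1 measured with an RPB1-specific ELISA and total p53 with a pan-p53 ELISA. Biological triplicates.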

LNCaP [13] = test: Antitumor activity against human LNCAP cells xenografted in NSG immunocompromised mouse model assessed as tumor growth inhibition at 1 mg/kg, sc administered once every 3 days for a cycle of six injections measured 2 days post last injection relative to control; assay type: functional; conditions: route subcutaneous
In short: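 Male NSG mice engrafted in the left flank with 2.5 million LNCaP cells in 1:1 media/matrigel. Treatment began at ~200 mm3 (0.5 × L × W2): 1 mg/kg sc in 20% DMSO/normal saline, or vehicle alone, every 3 days for six injections, 14 mice per group. Sacrificed 2 days after the last dose. Tumor weights compared with vehicle (T/C).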

LNCaP [14] = test: Genotoxicity in human LNCAP cells assessed as DNA strand breaks at 10 uM after 48 hrs by comet assay; assay type: toxicity, cell-based
In short: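 LNCaP cells, 100 000 per well, adhered 36–48 h, then treated 48 h at 10 μM (5 μM doxorubicin for 4 h as control). Alkaline comet assay imaged at 10× by confocal microscopy. More than 100 comets scored per condition. Damage reported as % DNA in tail.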

LNCaP [15] = test: Induction in IGFBP3 level in human LNCAP cells after 72 hrs by RT-PCR analysis; assay type: functional, cell-based; in short: as §2
Mus musculus [16] = test: Acute toxicity in C57BL/6J mouse assessed as lesions in GI tract at 1 to 10 mg/kg, sc after 9 days; assay type: organism-based, Gastrointestinal tract; design: dose 1-10 mg/kg, route subcutaneous; conditions: in vivo, 216 h; in short: as §3
Mus musculus [17] = test: Toxicity in C57BL/6J mouse assessed as total WBC count at 1 mg/kg, sc administered once every 3 days for a cycle of six injections measured 2 days post last injection; assay type: organism-based; design: dose 1 mg/kg, route subcutaneous; conditions: in vivo, 48 h
In short: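 Male C57BL/6J mice, blood taken by retroorbital bleed before dosing; after 1 week recovery, sc injections once every 3 d in 20% DMSO:normal saline, six injections; bled again at end point (2 days after final injection). K2EDTA blood sent for hematology (WBC, RBC, hemoglobin, neutrophils, lymphocytes); n = 5, mean with std.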

[18] = Metabolic stability in mouse liver microsomes after 1 hr by LC/MS/MS analysis in presence of NADPH; assay type: ADME, Microsome; conditions: read-out: Stability; in short: as §1
Mus musculus [19] = test: Toxicity in C57BL/6J mouse assessed as morbidity at 1 mg/kg, sc administered every 3 days for a cycle of 3 injections; assay type: organism-based; design: dose 1 mg/kg, route subcutaneous; conditions: in vivo, 72 h
In short: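 Male C57BL/6J mice, 3 per group, given 1 mg/kg sc every 3 days. Weight recorded on injection days. Watched for signs of duress. Humane end point was visible duress or weight loss over 15% of starting body weight.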

Mus musculus [20] = test: Toxicity in NSG immunocompromised mouse model xenografted with human LNCAP cells assessed as distress at 1 mg/kg, sc administered once every 3 days for a cycle of six injections; assay type: organism-based; design: dose 1 mg/kg, route subcutaneous; conditions: in vivo, 72 h; in short: as §4
LNCaP [21] = test: Induction in cellular p53 level in human LNCAP cells at 10 uM after 72 hrs by ELISA; assay type: functional, cell-based; in short: as §5
LNCaP [22] = test: Induction in p21 level in human LNCAP cells after 72 hrs by RT-PCR analysis; assay type: functional, cell-based; in short: as §2
Mus musculus [23] = test: Acute toxicity in C57BL/6J mouse at 1 to 10 mg/kg, sc after 9 days; assay type: organism-based; design: dose 1-10 mg/kg, route subcutaneous; conditions: in vivo, 216 h
In short: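 Single sc injection in male 8-week-old C57BL/6J mice (1, 3 or 10 mg/kg in 25% DMSO/saline; n = 4 per group), followed for 9 days with daily weighing, then sacrifice. Toxicity was assessed by blinded histopathology of two mice per group and by blinded serum ALT, AST, total bilirubin, BUN and creatinine from retroorbital blood of all mice.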

Mus musculus [24] = test: Toxicity in C57BL/6J mouse assessed as total RBC count at 1 mg/kg, sc administered once every 3 days for a cycle of six injections measured 2 days post last injection; assay type: organism-based; design: dose 1 mg/kg, route subcutaneous; conditions: in vivo, 48 h
In short: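 Five male C57BL/6J mice bled retroorbitally into K2EDTA tubes at baseline. After 1 week of recovery they were given 1 mg/kg sc in 20% DMSO/saline every 3 days for six injections, then bled again at the end point. Hematology (WBC, RBC, hemoglobin, neutrophils, lymphocytes) measured externally. Mean of five animals, ± std.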

Mus musculus [25] = test: Toxicity in C57BL/6J mouse assessed as weight loss at 1 mg/kg, sc administered every 3 days for a cycle of 3 injections; assay type: organism-based; design: dose 1 mg/kg, route subcutaneous; conditions: in vivo, 72 h
In short: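 8-week-old male C57BL/6J mice, acclimated 3 days, groups of three, dosed sc in 25% DMSO/saline vehicle once every 3 days, sacrificed 2 days after the last injection. Body weight recorded on injection days and at end point; humane end point set at visible duress or >15% loss of original body weight.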

**Q.** Which remaining at 1 h [1] does the source give for `CC(=O)N[C@H](CCNC(=O)c1cc(NC(=O)c2cc(NC(=O)c3cc(NC(=O)c4nccn4C)cn3C)cn2C)cn1C)C(=O)Nc1cn(C)c(C(=O)Nc2cc(C(=O)Nc3cc(C(=O)Nc4cc(C(=O)NCCCN(C)CCCNC(=O)c5cccc(C(=O)O)c5)n(C)c4)n(C)c3)n(C)c2)n1` here?
**A.** > 90%

**Q.** What about the Activity (LNCaP [2]) of the same compound?
**A.** Dose-dependent effect

**Q.** And the IC50 (LNCaP [2])?
**A.** 2100 nM

**Q.** And the Activity (Mus musculus [3])?
**A.** 29 U/L

**Q.** And the Activity (LNCaP [4])?
**A.** Dose-dependent effect

**Q.** What about the Activity (Mus musculus [5]) of the same compound?
**A.** Non-toxic

**Q.** What about the Activity (Mus musculus [6]) of the same compound?
**A.** Non-toxic

**Q.** And the Activity (Mus musculus [7])?
**A.** Non-toxic

**Q.** And the Activity (Mus musculus [8])?
**A.** Non-toxic

**Q.** And the Activity (Mus musculus [9])?
**A.** Non-toxic

**Q.** And the remaining at 1 h [10]?
**A.** > 90%

**Q.** And the remaining at 1 h [11]?
**A.** > 90%

**Q.** What about the Activity (LNCaP [12]) of the same compound?
**A.** Active

**Q.** And the T/C (LNCaP [13])?
**A.** 52.4%

**Q.** What about the Activity (LNCaP [14]) of the same compound?
**A.** Non-toxic

**Q.** And the Activity (LNCaP [15])?
**A.** Dose-dependent effect

**Q.** What about the Activity (Mus musculus [16]) of the same compound?
**A.** Non-toxic

**Q.** And the Activity (Mus musculus [17])?
**A.** Non-toxic

**Q.** And the remaining at 1 h [18]?
**A.** > 90%

**Q.** And the Activity (Mus musculus [19])?
**A.** Non-toxic

**Q.** What about the Activity (Mus musculus [20]) of the same compound?
**A.** Non-toxic

**Q.** What about the Activity (LNCaP [21]) of the same compound?
**A.** Active

**Q.** And the Activity (LNCaP [22])?
**A.** Dose-dependent effect

**Q.** And the Activity (Mus musculus [23])?
**A.** Non-toxic

**Q.** What about the Activity (Mus musculus [24]) of the same compound?
**A.** Non-toxic

**Q.** What about the Activity (Mus musculus [25]) of the same compound?
**A.** Non-toxic
